# Measured values as given in ChEMBL document CHEMBL2040809, “Synthesis and biological activity evaluation of cytidine-5'-deoxy-5-fluoro-N-[(alkoxy/aryloxy)] carbonyl-cyclic 2',3'-carbonates” (Eur J Med Chem, 2012).
# System: L1210
# Assay: Antitumor activity against mouse L1210 cells xenografted in BDF-1 mouse assessed as increase in mean survival time at 0.080 mmol/kg, po administered 5 days in a week for 3 weeks
# Conditions: not given
row,SMILES,MST [days]
1,C[C@H]1O[C@@H](n2cc(F)c(NC(=O)Oc3ccc([N+](=O)[O-])cc3)nc2=O)[C@@H]2OC(=O)O[C@@H]21,27.1

# System: Salmonella typhimurium
# Assay: Mutagenic activity in Salmonella typhimurium TA102 at 0.312 to 5 mg/plate measured after incubation of upside down for 48 hrs in presence of liver S9 mixture
# Format: toxicity, organism-based
# Conditions: salmonella enterica subsp. enterica serovar typhimurium, s9, 48 h
# Method in brief: (§1)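 Plate incorporation trial (Trial I) with histidine-dependent auxotrophs. Revertant colonies are counted against the concurrent vehicle control. Each dose and each control, including negative, vehicle and positive reference mutagens, run in triplicate plates.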
row,SMILES,Activity
1,C[C@H]1O[C@@H](n2cc(F)c(NC(=O)Oc3ccc([N+](=O)[O-])cc3)nc2=O)[C@@H]2OC(=O)O[C@@H]21,Non-toxic

# System: Salmonella typhimurium
# Assay: Mutagenic activity in Salmonella typhimurium TA100 at 0.312 to 5 mg/plate measured after incubation of upside down for 48 hrs in absence of liver S9 mixture
# Format: toxicity, organism-based
# Conditions: salmonella enterica subsp. enterica serovar typhimurium
# Method in brief: as §1
row,SMILES,Activity
1,C[C@H]1O[C@@H](n2cc(F)c(NC(=O)Oc3ccc([N+](=O)[O-])cc3)nc2=O)[C@@H]2OC(=O)O[C@@H]21,Non-toxic

# System: Salmonella typhimurium
# Assay: Mutagenic activity in Salmonella typhimurium TA1535 at 0.312 to 5 mg/plate preincubated for 20 mins before addition in absence of liver S9 mixture
# Format: toxicity, organism-based
# Conditions: salmonella enterica subsp. enterica serovar typhimurium
# Method in brief: (§2)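 Pre-incubation trial (Trial II) with histidine-dependent auxotrophs. Test solution is pre-incubated with bacterial suspension and S9 mix (10% v/v) or substitution buffer before plating on selective agar. Revertant colonies are counted against the concurrent vehicle control. Triplicate plates per dose and per control (negative, vehicle, positive reference mutagens).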
row,SMILES,Activity
1,C[C@H]1O[C@@H](n2cc(F)c(NC(=O)Oc3ccc([N+](=O)[O-])cc3)nc2=O)[C@@H]2OC(=O)O[C@@H]21,Non-toxic

# System: MCF7
# Assay: Cytotoxicity against human MCF7 cells after 3 days MTT assay
# Format: functional, cell-based
# Conditions: MCF7, 72 h
# Method in brief: (§3)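 Cells held as monolayers in DMEM with 10% supplement. Seeded in 96-well plates on day 0 at densities set by doubling time: 1 × 10⁴/mL for HeLa and NCI-69, 2 × 10⁴/mL for MCF-7, 3 × 10⁴/mL for PZ-HPV-7. Five dilutions (10⁻⁸–5 × 10⁻⁶ mol/l), freshly prepared, added for 72 h. Growth read by MTT (succinate dehydrogenase activity); IC50 derived.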
row,SMILES,IC50 [µg/mL]
1,C[C@H]1O[C@@H](n2cc(F)c(NC(=O)Oc3ccc([N+](=O)[O-])cc3)nc2=O)[C@@H]2OC(=O)O[C@@H]21,6

# System: Salmonella typhimurium
# Assay: Mutagenic activity in Salmonella typhimurium TA1537 at 0.312 to 5 mg/plate measured after incubation of upside down for 48 hrs in absence of liver S9 mixture
# Format: toxicity, organism-based
# Conditions: salmonella enterica subsp. enterica serovar typhimurium
# Method in brief: as §1
row,SMILES,Activity
1,C[C@H]1O[C@@H](n2cc(F)c(NC(=O)Oc3ccc([N+](=O)[O-])cc3)nc2=O)[C@@H]2OC(=O)O[C@@H]21,Non-toxic

# System: Salmonella typhimurium
# Assay: Mutagenic activity in Salmonella typhimurium TA98 at 0.312 to 5 mg/plate preincubated for 20 mins before addition in absence of liver S9 mixture
# Format: toxicity, organism-based
# Conditions: salmonella enterica subsp. enterica serovar typhimurium
# Method in brief: as §2
row,SMILES,Activity
1,C[C@H]1O[C@@H](n2cc(F)c(NC(=O)Oc3ccc([N+](=O)[O-])cc3)nc2=O)[C@@H]2OC(=O)O[C@@H]21,Non-toxic

# System: Salmonella typhimurium
# Assay: Mutagenic activity in Salmonella typhimurium TA102 at 0.312 to 5 mg/plate measured after incubation of upside down for 48 hrs in absence of liver S9 mixture
# Format: toxicity, organism-based
# Conditions: salmonella enterica subsp. enterica serovar typhimurium
# Method in brief: as §1
row,SMILES,Activity
1,C[C@H]1O[C@@H](n2cc(F)c(NC(=O)Oc3ccc([N+](=O)[O-])cc3)nc2=O)[C@@H]2OC(=O)O[C@@H]21,Non-toxic

# System: Salmonella typhimurium
# Assay: Mutagenic activity in Salmonella typhimurium TA100 at 0.312 to 5 mg/plate preincubated for 20 mins before addition in absence of liver S9 mixture
# Format: toxicity, organism-based
# Conditions: salmonella enterica subsp. enterica serovar typhimurium
# Method in brief: as §2
row,SMILES,Activity
1,C[C@H]1O[C@@H](n2cc(F)c(NC(=O)Oc3ccc([N+](=O)[O-])cc3)nc2=O)[C@@H]2OC(=O)O[C@@H]21,Non-toxic

# System: Salmonella typhimurium
# Assay: Mutagenic activity in Salmonella typhimurium TA1537 at 0.312 to 5 mg/plate measured after incubation of upside down for 48 hrs in presence of liver S9 mixture
# Format: toxicity, organism-based
# Conditions: salmonella enterica subsp. enterica serovar typhimurium, s9, 48 h
# Method in brief: as §1
row,SMILES,Activity
1,C[C@H]1O[C@@H](n2cc(F)c(NC(=O)Oc3ccc([N+](=O)[O-])cc3)nc2=O)[C@@H]2OC(=O)O[C@@H]21,Non-toxic

# System: Salmonella typhimurium
# Assay: Mutagenic activity in Salmonella typhimurium TA1535 at 0.312 to 5 mg/plate preincubated for 20 mins before addition in presence of liver S9 mixture
# Format: toxicity, organism-based
# Conditions: salmonella enterica subsp. enterica serovar typhimurium
# Method in brief: as §2
row,SMILES,Activity
1,C[C@H]1O[C@@H](n2cc(F)c(NC(=O)Oc3ccc([N+](=O)[O-])cc3)nc2=O)[C@@H]2OC(=O)O[C@@H]21,Non-toxic

# System: Salmonella typhimurium
# Assay: Mutagenic activity in Salmonella typhimurium TA1537 at 0.312 to 5 mg/plate preincubated for 20 mins before addition in presence of liver S9 mixture
# Format: toxicity, organism-based
# Conditions: salmonella enterica subsp. enterica serovar typhimurium
# Method in brief: as §2
row,SMILES,Activity
1,C[C@H]1O[C@@H](n2cc(F)c(NC(=O)Oc3ccc([N+](=O)[O-])cc3)nc2=O)[C@@H]2OC(=O)O[C@@H]21,Non-toxic

# System: Salmonella typhimurium
# Assay: Mutagenic activity in Salmonella typhimurium TA98 at 0.312 to 5 mg/plate measured after incubation of upside down for 48 hrs in absence of liver S9 mixture
# Format: toxicity, organism-based
# Conditions: salmonella enterica subsp. enterica serovar typhimurium
# Method in brief: as §1
row,SMILES,Activity
1,C[C@H]1O[C@@H](n2cc(F)c(NC(=O)Oc3ccc([N+](=O)[O-])cc3)nc2=O)[C@@H]2OC(=O)O[C@@H]21,Non-toxic

# System: L1210
# Assay: Antitumor activity against mouse L1210 cells xenografted in BDF-1 mouse assessed as increase in mean survival time at 0.16 mmol/kg, po administered 5 days in a week for 3 weeks
# Conditions: not given
row,SMILES,MST [days]
1,C[C@H]1O[C@@H](n2cc(F)c(NC(=O)Oc3ccc([N+](=O)[O-])cc3)nc2=O)[C@@H]2OC(=O)O[C@@H]21,23.4

# System: not listed separately
# Assay: Cytotoxicity against human PZ-HPV-7 cells after 3 days MTT assay
# Format: functional, cell-based
# Conditions: 72 h
# Method in brief: as §3
row,SMILES,IC50 [µg/mL]
1,C[C@H]1O[C@@H](n2cc(F)c(NC(=O)Oc3ccc([N+](=O)[O-])cc3)nc2=O)[C@@H]2OC(=O)O[C@@H]21,6

# System: Salmonella typhimurium
# Assay: Mutagenic activity in Salmonella typhimurium TA1537 at 0.312 to 5 mg/plate preincubated for 20 mins before addition in absence of liver S9 mixture
# Format: toxicity, organism-based
# Conditions: salmonella enterica subsp. enterica serovar typhimurium
# Method in brief: as §2
row,SMILES,Activity
1,C[C@H]1O[C@@H](n2cc(F)c(NC(=O)Oc3ccc([N+](=O)[O-])cc3)nc2=O)[C@@H]2OC(=O)O[C@@H]21,Non-toxic

# System: Salmonella typhimurium
# Assay: Mutagenic activity in Salmonella typhimurium TA102 at 0.312 to 5 mg/plate preincubated for 20 mins before addition in presence of liver S9 mixture
# Format: toxicity, organism-based
# Conditions: salmonella enterica subsp. enterica serovar typhimurium
# Method in brief: as §2
row,SMILES,Activity
1,C[C@H]1O[C@@H](n2cc(F)c(NC(=O)Oc3ccc([N+](=O)[O-])cc3)nc2=O)[C@@H]2OC(=O)O[C@@H]21,Non-toxic

# System: not listed separately
# Assay: Toxicity in po dosed BDF-1 mouse
# Format: organism-based
# Conditions: in vivo
row,SMILES,LD50 [mg/kg]
1,C[C@H]1O[C@@H](n2cc(F)c(NC(=O)Oc3ccc([N+](=O)[O-])cc3)nc2=O)[C@@H]2OC(=O)O[C@@H]21,2000

# System: not listed separately
# Assay: Toxicity in po dosed BDF-1 mouse administered qd for 28 days
# Format: organism-based
# Conditions: in vivo
row,SMILES,LD50 at 672 h [mg/kg]
1,C[C@H]1O[C@@H](n2cc(F)c(NC(=O)Oc3ccc([N+](=O)[O-])cc3)nc2=O)[C@@H]2OC(=O)O[C@@H]21,200

# System: Salmonella typhimurium
# Assay: Mutagenic activity in Salmonella typhimurium TA102 at 0.312 to 5 mg/plate preincubated for 20 mins before addition in absence of liver S9 mixture
# Format: toxicity, organism-based
# Conditions: salmonella enterica subsp. enterica serovar typhimurium
# Method in brief: as §2
row,SMILES,Activity
1,C[C@H]1O[C@@H](n2cc(F)c(NC(=O)Oc3ccc([N+](=O)[O-])cc3)nc2=O)[C@@H]2OC(=O)O[C@@H]21,Non-toxic

# System: HeLa
# Assay: Cytotoxicity against human HeLa cells after 3 days MTT assay
# Format: functional, cell-based
# Conditions: 72 h
# Method in brief: as §3
row,SMILES,IC50 [µg/mL]
1,C[C@H]1O[C@@H](n2cc(F)c(NC(=O)Oc3ccc([N+](=O)[O-])cc3)nc2=O)[C@@H]2OC(=O)O[C@@H]21,0.03

# System: Salmonella typhimurium
# Assay: Mutagenic activity in Salmonella typhimurium TA1535 at 0.312 to 5 mg/plate measured after incubation of upside down for 48 hrs in presence of liver S9 mixture
# Format: toxicity, organism-based
# Conditions: salmonella enterica subsp. enterica serovar typhimurium, s9, 48 h
# Method in brief: as §1
row,SMILES,Activity
1,C[C@H]1O[C@@H](n2cc(F)c(NC(=O)Oc3ccc([N+](=O)[O-])cc3)nc2=O)[C@@H]2OC(=O)O[C@@H]21,Non-toxic

# System: Salmonella typhimurium
# Assay: Mutagenic activity in Salmonella typhimurium TA98 at 0.312 to 5 mg/plate measured after incubation of upside down for 48 hrs in presence of liver S9 mixture
# Format: toxicity, organism-based
# Conditions: salmonella enterica subsp. enterica serovar typhimurium, s9, 48 h
# Method in brief: as §1
row,SMILES,Activity
1,C[C@H]1O[C@@H](n2cc(F)c(NC(=O)Oc3ccc([N+](=O)[O-])cc3)nc2=O)[C@@H]2OC(=O)O[C@@H]21,Non-toxic

# System: Salmonella typhimurium
# Assay: Mutagenic activity in Salmonella typhimurium TA98 at 0.312 to 5 mg/plate preincubated for 20 mins before addition in presence of liver S9 mixture
# Format: toxicity, organism-based
# Conditions: salmonella enterica subsp. enterica serovar typhimurium
# Method in brief: as §2
row,SMILES,Activity
1,C[C@H]1O[C@@H](n2cc(F)c(NC(=O)Oc3ccc([N+](=O)[O-])cc3)nc2=O)[C@@H]2OC(=O)O[C@@H]21,Non-toxic

# System: Salmonella typhimurium
# Assay: Mutagenic activity in Salmonella typhimurium TA100 at 0.312 to 5 mg/plate preincubated for 20 mins before addition in presence of liver S9 mixture
# Format: toxicity, organism-based
# Conditions: salmonella enterica subsp. enterica serovar typhimurium
# Method in brief: as §2
row,SMILES,Activity
1,C[C@H]1O[C@@H](n2cc(F)c(NC(=O)Oc3ccc([N+](=O)[O-])cc3)nc2=O)[C@@H]2OC(=O)O[C@@H]21,Non-toxic

# System: Salmonella typhimurium
# Assay: Mutagenic activity in Salmonella typhimurium TA100 at 0.312 to 5 mg/plate measured after incubation of upside down for 48 hrs in presence of liver S9 mixture
# Format: toxicity, organism-based
# Conditions: salmonella enterica subsp. enterica serovar typhimurium, s9, 48 h
# Method in brief: as §1
row,SMILES,Activity
1,C[C@H]1O[C@@H](n2cc(F)c(NC(=O)Oc3ccc([N+](=O)[O-])cc3)nc2=O)[C@@H]2OC(=O)O[C@@H]21,Non-toxic

# System: NCI-H69
# Assay: Cytotoxicity against human NCI-H69 cells after 3 days MTT assay
# Format: functional, cell-based
# Conditions: NCI-H69, 72 h
# Method in brief: as §3
row,SMILES,IC50 [µg/mL]
1,C[C@H]1O[C@@H](n2cc(F)c(NC(=O)Oc3ccc([N+](=O)[O-])cc3)nc2=O)[C@@H]2OC(=O)O[C@@H]21,30

# System: Salmonella typhimurium
# Assay: Mutagenic activity in Salmonella typhimurium TA1535 at 0.312 to 5 mg/plate measured after incubation of upside down for 48 hrs in absence of liver S9 mixture
# Format: toxicity, organism-based
# Conditions: salmonella enterica subsp. enterica serovar typhimurium
# Method in brief: as §1
row,SMILES,Activity
1,C[C@H]1O[C@@H](n2cc(F)c(NC(=O)Oc3ccc([N+](=O)[O-])cc3)nc2=O)[C@@H]2OC(=O)O[C@@H]21,Non-toxic
